High-throughput results: PubChem, several laboratories
Pf gamet viab: kills late stage P. falciparum gametocytes; P. falciparum stage V gametocytes, ATP luminescence, 24 h; inhibition, % at 10.9 µM; 150,000 tested, 0.065% active;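 active = inhibition above the mean plus 3 SD of compounds within the control limits, set per campaign, cut at about 38% in these data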
MDM2 E3 inh: blocks human Mdm2 ubiquitin ligase activity; Q00987; cell-based MDM2 ubiquitination luciferase reporter, 2 h; 0 = plate control, 100 = twice control, blank-subtracted; signal enhancement, % at 5 µM; 210,000 tested, 0.11% active;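 active = signal enhancement of 30% or more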;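 also: luminescence tracks abundance of the self-degrading MDM2-luciferase fusion protein; higher signal means inhibition of MDM2 E3 ligase activity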
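Assay system: mammalian cells stably expressing self-ubiquitinating, self-degrading MDM2 E3–luciferase fusion. Quantity: 2000 cells in each well. Medium: DMEM culture medium. Compound dosing: single-point 5 µM. Timing: cell settling 4 h, compound treatment 2 h, both 37 °C. Technique: luciferase luminescence. Read-out basis: percent signal gain over controls, blank-subtracted. Benchmarks: plate controls and plate blanks.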
Hsp70 act: Hsp70 transcriptional activation, primary screen; HeLa Hsp70 promoter luciferase reporter, luminescence; scaled: vehicle 0, proteasome-inhibitor control 100%; activation, % at 10 µM; 200,000 tested, 0.04% active; AID 1203;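 active = activation above the mean across all tested compounds plus 3 SD, cutoff set per campaign, cut at about 5.5% in these data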
Wee1 degr inh: blocks degradation of human Wee1 kinase | P30291 | HeLa Luc-Wee1K328M stability, luciferase luminescence; 100% = proteasome inhibitor MG132 effect | reporter increase, % at 5 µM | 220,000 tested, 1.2% active | AID 1321;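 active = activation above the mean of all tested compounds plus 3 SD, set per screening run, cut at about 8.8% in these data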;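 also: cells exposed to compound for 20 h before luminescence read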
Target sequence (P30291 whole entry K328M): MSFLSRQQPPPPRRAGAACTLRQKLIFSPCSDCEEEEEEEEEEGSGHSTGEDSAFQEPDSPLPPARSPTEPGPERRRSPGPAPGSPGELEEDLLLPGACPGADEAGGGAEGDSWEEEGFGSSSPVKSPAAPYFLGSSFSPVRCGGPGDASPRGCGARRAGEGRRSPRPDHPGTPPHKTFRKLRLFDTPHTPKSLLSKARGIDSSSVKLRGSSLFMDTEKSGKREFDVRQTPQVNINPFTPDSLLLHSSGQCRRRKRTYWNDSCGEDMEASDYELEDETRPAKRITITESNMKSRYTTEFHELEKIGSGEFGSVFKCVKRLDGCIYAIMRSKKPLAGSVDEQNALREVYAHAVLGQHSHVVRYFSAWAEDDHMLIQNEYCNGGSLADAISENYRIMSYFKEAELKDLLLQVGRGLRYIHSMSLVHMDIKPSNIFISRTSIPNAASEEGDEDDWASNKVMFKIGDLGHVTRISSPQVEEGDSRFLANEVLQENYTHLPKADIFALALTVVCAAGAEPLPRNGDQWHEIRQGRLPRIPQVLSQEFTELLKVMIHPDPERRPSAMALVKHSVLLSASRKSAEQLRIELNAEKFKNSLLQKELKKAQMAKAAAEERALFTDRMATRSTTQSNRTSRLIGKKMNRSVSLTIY
m-calpain inh: blocks pig calpain II enzyme activity. purified calpain II, fluorogenic peptide substrate, 30 min. inhibition, % at 16 µM. 220,000 tested, 0.37% active. AID 1236;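 active = inhibition above about 50%, limit read from the data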
Numbers stand for hits. An excerpt weighted towards active compounds, which were near 1.5% of everything screened.

`Cc1ccc(C)c(N2CCN(C(=O)C3CCCCN3S(=O)(=O)c3ccc(F)cc3)CC2)c1` (stereo not given) gave MDM2 E3 inh inactive, Hsp70 act inactive, Wee1 degr inh inactive and m-calpain inh 57.5.
CC1Cc2ccccc2N1C(=O)CSc1nn2c(=O)c(C(C)(C)C)nnc2s1 (stereo not given) was read as Pf gamet viab inactive, MDM2 E3 inh inactive, Hsp70 act inactive, Wee1 degr inh 10.4 and m-calpain inh inactive.
Screening O=C(Nc1ccc(S(=O)(=O)N2CCCCCC2)cc1)c1ccc(Br)o1 returned Pf gamet viab inactive, MDM2 E3 inh inactive, Hsp70 act inactive, Wee1 degr inh inactive and m-calpain inh 54.9.
c1ccc(-n2ncc3c(NCc4cccs4)ncnc32)cc1 was read as Pf gamet viab inactive, MDM2 E3 inh inactive, Hsp70 act inactive, Wee1 degr inh inactive and m-calpain inh 64.1.
Screening C[C@H](CO)N1C[C@H](C)[C@@H](CN(C)C(=O)Nc2ccc(C(F)(F)F)cc2)Oc2ccc(NS(=O)(=O)c3ccccc3)cc2C1=O returned Pf gamet viab inactive.
`Cc1ccnc(N(C(=O)c2cccs2)C(=O)c2cccs2)c1` gave MDM2 E3 inh inactive, Hsp70 act inactive, Wee1 degr inh 11.9 and m-calpain inh inactive.
Screening CC(=O)Nc1nc(COc2ccccc2)cs1 returned Pf gamet viab inactive, MDM2 E3 inh inactive, Hsp70 act inactive, Wee1 degr inh inactive and m-calpain inh inactive.
For CCCn1nnnc1NC(=O)COc1ccc(Br)cc1 the results were Pf gamet viab inactive, MDM2 E3 inh inactive, Hsp70 act inactive, Wee1 degr inh inactive and m-calpain inh inactive.
Screening COc1cc(NC(=S)N2CCN(C)CC2)cc(OC)c1 returned Pf gamet viab inactive.
Screening COc1cccc(NC(=O)C(C)N2C(=O)c3ccccc3C2=O)c1 (stereo not given) returned Pf gamet viab inactive.
Screening O=C(COC(=O)c1ccccn1)Nc1nc(-c2cccc([N+](=O)[O-])c2)cs1 returned Pf gamet viab inactive, MDM2 E3 inh inactive, Wee1 degr inh inactive and m-calpain inh inactive.
`CC(=O)c1c(C(C)=O)c(C)n(NC(=O)c2ccccc2Cl)c1C` gave Pf gamet viab inactive, MDM2 E3 inh inactive, Hsp70 act inactive, Wee1 degr inh 9.2 and m-calpain inh inactive.
Screening Fc1cccc(Cl)c1CNC(c1ccccc1)c1ccccc1 returned Pf gamet viab inactive, MDM2 E3 inh inactive, Hsp70 act inactive, Wee1 degr inh 9.1 and m-calpain inh inactive.
For CC(=O)Nc1ccc(C(=O)Nc2ccc(S(=O)(=O)N3CCCC3)cc2)cc1 the results were MDM2 E3 inh inactive, Hsp70 act inactive, Wee1 degr inh inactive and m-calpain inh inactive.
Screening CN1CCN(c2ccc(CNS(=O)(=O)c3ccc(Cl)cc3)cc2)CC1 returned Pf gamet viab inactive, MDM2 E3 inh inactive, Wee1 degr inh inactive and m-calpain inh inactive.
`CCn1cc(C(=O)NCCc2ccccc2)c(=O)c2cc(S(=O)(=O)N3CCCC3)ccc21` gave Pf gamet viab inactive, MDM2 E3 inh inactive, Hsp70 act inactive, Wee1 degr inh 9.4 and m-calpain inh inactive.
`O=C(Nc1nc(COc2ccccc2)cs1)C12CC3CC(CC(C3)C1)C2` gave Pf gamet viab inactive, MDM2 E3 inh inactive, Hsp70 act inactive, Wee1 degr inh inactive and m-calpain inh 58.3.
Screening O=[N+]([O-])c1ccccc1NCCNS(=O)(=O)c1ccc(Cl)cc1 returned MDM2 E3 inh inactive, Hsp70 act inactive, Wee1 degr inh inactive and m-calpain inh inactive.
Screening COc1ccccc1OCC#CCNC1CCCCC1C (stereo not given) returned MDM2 E3 inh inactive, Hsp70 act inactive, Wee1 degr inh inactive and m-calpain inh inactive.
Screening Fc1cccc(Cl)c1CSc1ccc(-c2cccnc2)nn1 returned Pf gamet viab inactive, MDM2 E3 inh inactive, Hsp70 act inactive, Wee1 degr inh inactive and m-calpain inh 64.2.
CCOC(=O)CSc1ccc(C(=O)Nc2ccc(OC)cc2)cn1 was read as MDM2 E3 inh inactive, Hsp70 act inactive, Wee1 degr inh 9.4 and m-calpain inh inactive.
CCn1c(C)nc2cc(S(=O)(=O)C(F)(F)C(F)C(F)(F)F)ccc21 (stereo not given) was read as MDM2 E3 inh inactive, Hsp70 act inactive, Wee1 degr inh inactive and m-calpain inh 89.6.
`O=C(O)c1ccc(Cl)c(S(=O)(=O)N2CCCC2)c1` gave Pf gamet viab inactive, MDM2 E3 inh inactive, Wee1 degr inh inactive and m-calpain inh inactive.
For CCn1c(C)nc2cc(S(N)(=O)=O)ccc21 the results were Pf gamet viab inactive, MDM2 E3 inh inactive, Hsp70 act inactive, Wee1 degr inh inactive and m-calpain inh inactive.
`O=C(CCC(=O)N1CCN(S(=O)(=O)c2ccc(Cl)cc2)CC1)Nc1ccc2ccccc2c1` gave MDM2 E3 inh inactive, Hsp70 act inactive, Wee1 degr inh 10.4 and m-calpain inh inactive.
Screening CC(C)c1ccc(/C=N/NC(=O)c2ccccn2)cc1 returned Pf gamet viab inactive, MDM2 E3 inh inactive, Wee1 degr inh inactive and m-calpain inh inactive.
`CCOC(=O)C1CCN(S(=O)(=O)c2cc(Br)cc3c2N(C(=O)C2CC2)CC3)CC1` gave MDM2 E3 inh inactive, Hsp70 act inactive, Wee1 degr inh inactive and m-calpain inh 61.4.
COc1ccc(NC(=O)C(c2ccc(OC)cc2)N(Cc2ccco2)C(=O)CC2NC(=O)NC2=O)cc1 (stereo not given) was read as Pf gamet viab inactive, MDM2 E3 inh inactive, Hsp70 act inactive, Wee1 degr inh inactive and m-calpain inh inactive.
Screening COc1cc(C(=S)N2CCN(C(c3ccccc3)c3ccccc3)CC2)cc(OC)c1O returned Pf gamet viab inactive.
CCCc1ccc2oc(C(=O)N3CCCC3)c(C)c2c1 was read as Pf gamet viab inactive.
CC(C)(C)[C@H]1COC(=O)CCC/C=C/C[C@H](CC(=O)NCCO)C(=O)N1 was read as Pf gamet viab inactive.
For CCN1CCN(S(=O)(=O)c2cc(C(=O)O)ccc2Cl)CC1 the results were Pf gamet viab inactive, MDM2 E3 inh inactive, Wee1 degr inh 9.6 and m-calpain inh inactive.
`COc1cccc(-c2[nH]nc3c2C(c2ccsc2)C(C#N)=C(N)O3)c1` (stereo not given) gave Pf gamet viab inactive, MDM2 E3 inh 31.5, Hsp70 act inactive, Wee1 degr inh inactive and m-calpain inh inactive.
COc1cccc(-c2cnc(NCc3cc(Cl)ccc3O)n2C)c1 was read as MDM2 E3 inh inactive, Hsp70 act inactive, Wee1 degr inh inactive and m-calpain inh 55.5.
Screening O=C(Cn1c(=O)sc2ccccc21)Nc1ccc(S(=O)(=O)N2CCCC2)cc1 returned MDM2 E3 inh inactive, Hsp70 act inactive, Wee1 degr inh inactive and m-calpain inh 54.0.
`COc1ccc(OC)c(NC(=O)CSc2nc3ccccc3c3nc4ccccc4n23)c1` gave MDM2 E3 inh inactive, Hsp70 act inactive, Wee1 degr inh inactive and m-calpain inh 69.5.
O=C(c1ccc2c(c1)OCO2)N1CCCc2ccccc21 was read as MDM2 E3 inh inactive, Hsp70 act inactive, Wee1 degr inh inactive and m-calpain inh inactive.
`Cc1nc2cc(NC(=O)Nc3ccc(N4CCOCC4)cc3)ccc2n1C` gave MDM2 E3 inh inactive, Hsp70 act inactive, Wee1 degr inh 10.3 and m-calpain inh inactive.
`C=CCn1c(CCCNC(=O)c2ccccc2OC)nc2ccccc21` gave MDM2 E3 inh inactive, Hsp70 act inactive, Wee1 degr inh inactive and m-calpain inh 81.3.
